Active and inactive are the calls of the source. No cut-off for these calls is given here.
Assays:
Homo sapiens [1] = species on record: Homo sapiens; assay: Binding affinity to human kit2 G-quadruplex DNA assessed as change in melting temperature at 10 uM by FRET assay
How it was run: (§1)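 FRET melting: target oligos labelled 5′-DABCYL / 3′-fluorescein, 0.25 μM, with ligand in 50 mM potassium buffer (10 mM LiOH, 50 mM KCl, pH 7.4). Samples denatured at 95 °C for 5 min, cooled slowly overnight, then ramped to 90 °C and back to 30 °C at 0.2 °C/min. Excitation 488 nm, emission 520 nm. Tm taken from first derivative; at least three repeats, errors ±0.2 °C.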

Homo sapiens [2] = species on record: Homo sapiens; assay: Binding affinity to human kit1 G-quadruplex DNA assessed as change in melting temperature at 10 uM by FRET assay; how it was run: as §1
Homo sapiens [3] = species on record: Homo sapiens; assay: Binding affinity to human Tel24 G-quadruplex DNA assessed as change in melting temperature up to 20 uM by FRET assay; how it was run: as §1
Homo sapiens [4] = species on record: Homo sapiens; assay: Binding affinity to human TBA G-quadruplex DNA assessed as change in melting temperature at 10 uM by FRET assay; how it was run: as §1
BJ [5] = assay: Induction of DNA damage response in human BJ cells expressing human TERT assessed as phosphorylation of gamma H2AX at 1 uM after 24 hrs by DAPI staining-based immunofluorescence analysis; format: cell-based
How it was run: (§2)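 BJ-HELT and BJ-hTERT fibroblasts grown in D-MEM with 10% FCS and 2 mM glutamine, exposed to 1 μM for 24 h. Cells fixed in 2% formaldehyde, permeabilized with 0.25% Triton X-100, stained with anti-γH2AX plus FITC secondary, and counterstained with DAPI. 200 cells scored on triplicate slides. Mean ± SD of at least three experiments.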

Homo sapiens [6] = species on record: Homo sapiens; assay: Binding affinity to human c-myc G-quadruplex DNA assessed as change in melting temperature at 10 uM by FRET assay; how it was run: as §1
Homo sapiens [7] = species on record: Homo sapiens; assay: Displacement of thiazole orange from human Tel24 G-quadruplex DNA up to 28 uM by fluorescent intercalator displacement assay
How it was run: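 Tel24 unlabelled (0.6 μM) preloaded with thiazole orange (1.2 μM) in 10 mM Tris, 50 mM KCl, pH 7.4. Ligand added in increasing amounts and fluorescence emission followed. Displacement % = 100 − (F/F0 × 100), with F0 the signal before ligand, plotted against concentration. At least three repeats, each in triplicate.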

BJ [8] = assay: Induction of DNA damage response in human BJ cells expressing SV40 early region protein HELT assessed as phosphorylation of gamma H2AX at 1 uM after 24 hrs by DAPI staining-based immunofluorescence analysis relative to control; format: functional; how it was run: as §2
Homo sapiens [9] = species on record: Homo sapiens; assay: Binding affinity to human Tel24 G-quadruplex DNA assessed as change in melting temperature at 10 uM by FRET assay; how it was run: as §1
HT-29 [10] = assay: Induction of apoptosis in human HT-29 cells assessed as late apoptotic cells at 2 uM measured on day 5 by Annexin V/propidium iodide staining-based flow cytometric analysis (reference value: 10%); format: functional
HT-29 [11] = assay: Cytotoxicity against human HT-29 cells assessed as inhibition of cell survival after 4 days by clonogenic assay; format: functional, cell-based
How it was run: (§3)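 Cells seeded at 5 × 10^2 per 60 mm dish and treated 24 h later across a dose series for 4 days, then colony formation scored. Surviving fraction = treated/control absolute survival. IC50 from dose–response. Mean ± SD of three independent experiments.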

HT-29 [12] = assay: Cell cycle arrest in human HT-29 cells assessed as accumulation at subG1 phase at 2 uM by […]propidium iodide staining-based flow cytometric analysis; format: functional; conditions: TDE = time-dependent effect
How it was run: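 HT29 cells cultured with or without 2 μM and sampled on days 4, 5 and 6. Cells fixed in 70% ethanol, stained 30 min at room temperature in the dark with PI (50 μg/mL) plus RNase A, and analysed by flow cytometry (20000 events). Sub-G1 fraction taken as the apoptotic measure.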

Homo sapiens [13] = species on record: Homo sapiens; assay: Binding affinity to human Tel24 G-quadruplex DNA at 2:1 ligand/DNA ratio by NMR analysis
HT-29 [14] = assay: Induction of apoptosis in human HT-29 cells assessed as early apoptotic cells at 2 uM measured on day 5 by Annexin V/propidium iodide staining-based flow cytometric analysis (reference value: 4%); format: functional
Homo sapiens [15] = species on record: Homo sapiens; assay: Binding affinity to human Tel24 G-quadruplex DNA assessed as change in DNA topology by CD spectroscopic analysis
How it was run: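 CD spectra recorded at 25 °C, 220–320 nm, on annealed Tel24 (40 μM) with or without an excess of ligand. Buffer 10 mM Tris-HCl, 50 mM KCl, pH 7.4; 1 mm path length. Average of three scans, buffer baseline subtracted. Time constant 4 s, bandwidth 2 nm, scan rate 20 nm min−1.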

U2OS = assay: Cytotoxicity against human U2OS cells assessed as inhibition of cell survival after 4 days by clonogenic assay; format: functional, cell-based; how it was run: as §3
BJ [16] = assay: Cytotoxicity against human BJ cells expressing human TERT assessed as cell viability up to 3 uM after 4 days by MTT assay; format: cell-based; conditions: 96 h
How it was run: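 BJ-hTERT cells seeded at 3 × 10^3 per well and treated 24 h later with 0, 1, 2 or 3 μM for 4 days. MTT (5 mg/mL stock in PBS) added, followed by 4 h at 37 °C. Formazan dissolved in isopropanol and OD read at 540 nm. Mean ± SD of three experiments.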

HeLa = assay: Cytotoxicity against human HeLa cells assessed as inhibition of cell survival after 4 days by clonogenic assay; format: functional, cell-based; how it was run: as §3
BJ [17] = assay: Induction of telomere dysfunction induced foci in human BJ cells expressing SV40 early protein HELT assessed as increase in gamma H2AX/TRF1 co-localization at 1 uM by deconvolution microscopy relative to control; format: functional
How it was run: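 BJ-HELT fibroblasts given 1 μM, then double immunofluorescence for γH2AX and TRF1 with DAPI, imaged by deconvolution microscopy. In a single plane, 30 γH2AX-positive cells scored; cells with at least four γH2AX/TRF1 colocalizations counted as TIF-positive. Mean TIFs per nucleus also scored. Mean ± SD, three experiments.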

Activity (Homo sapiens [1]) | Activity (Homo sapiens [2]) | Activity (Homo sapiens [3]) | Activity (Homo sapiens [4]) | Activity (Homo sapiens [6]) | Activity (Homo sapiens [7]) | SMILES | Activity (BJ [5]) | Activity (BJ [8]) | further results
inactive | inactive | inactive | inactive | inactive | inactive | Clc1ccc2[nH]c(-c3ccc(OCCCN4CCN(c5ccccc5)CC4)cc3)nc2c1 | Non-toxic | Active | –
inactive | inactive | – | inactive | inactive | – | Cc1cc(NC(=O)c2cc(-c3ccccc3O)no2)nn1CC(=O)N1CCOCC1 | – | – | –
inactive | inactive | inactive | inactive | inactive | inactive | COc1ccc(NC(=O)c2ccc(CN3CCC(Cc4ccccc4)CC3)cc2)cc1OC | Non-toxic | Active | –
– | – | – | – | – | Active | Cn1c(=O)c2cc(C(=O)NCCN3CCC(Cc4ccccc4)CC3)sc2c2ccccc21 | Non-toxic | 60% | Activity (Homo sapiens [9]): Active; Activity (HT-29 [10]): 30%; Activity (HT-29 [11]): Dose-dependent effect; IC50 (HT-29 [11]; HT-29, 96 h): 1 µM; Activity (HT-29 [12]): tde; Activity (Homo sapiens [13]): Active; Activity (HT-29 [14]): 37%; Activity (Homo sapiens [15]): Active; Activity (U2OS): Dose-dependent effect; IC50 (U2OS; 96 h): 1 µM; ΔTm (Homo sapiens [3]): 11 °C; Activity (BJ [16]): Non-toxic; Activity (HeLa): Dose-dependent effect; IC50 (HeLa; 96 h): 1 µM; Activity (BJ [17]): <=50%
